Experimental data: ChEMBL document CHEMBL1667797, “Synthesis and anticoagulant activity of a new series of 1,4-dihydropyridine derivatives” (2011)

How the values were obtained:
Type in all cases: functional
[1] = test system: Plasma; experiment: Anticoagulant activity in human plasma assessed as activated partial […] time at 30 ug/ml
Outline: (§1)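 Citrated plasma from healthy human donors (blood into 2.5% sodium citrate, spun 5400 rpm, 4 °C, 20 min, stored -70 °C). Plasma 90 µl plus 10 µl compound in water, 1 min at 37 °C. APTT reagent added, 5 min at 37 °C, then CaCl2 added. Clotting time read on a coagulometer. Saline control, heparin reference. Index = sample APTT/control APTT. Mean of five trials.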

[2] = test system: Plasma; experiment: Anticoagulant activity in human plasma assessed as activated partial […] time at 60 ug/ml; outline: as §1
[3] = test system: Plasma; experiment: Anticoagulant activity in human plasma assessed as activated partial […] time index at 30 ug/ml relative to control; outline: as §1
[4] = test system: Plasma; experiment: Anticoagulant activity in human plasma assessed as activated partial […] time index at 60 ug/ml relative to control; outline: as §1
[5] = test system: Plasma; experiment: Anticoagulant activity in human plasma assessed as prothrombin time at 30 ug/ml
Outline: (§2)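 Citrated human donor plasma (2.5% sodium citrate, spun 5400 rpm at 4 °C for 20 min, kept at -70 °C). 90 µl plasma with 10 µl aqueous compound, incubated 10 min at 37 °C. Pre-incubated PT reagent (200 µl) added, clotting time recorded. Normal saline as control. PT index = sample PT/control PT. Mean of five trials.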

[6] = test system: Plasma; experiment: Anticoagulant activity in human plasma assessed as prothrombin time at 60 ug/ml; outline: as §2
[7] = test system: Plasma; experiment: Anticoagulant activity in human plasma assessed as prothrombin time index at 30 ug/ml relative to control; outline: as §2
[8] = test system: Plasma; experiment: Anticoagulant activity in human plasma assessed as prothrombin time index at 60 ug/ml relative to control; outline: as §2

SMILES	APTT [1]	APTT [2]	Ratio [3]	Ratio [4]	PT [5]	PT [6]	Ratio [7]	Ratio [8]
CC1=C(C(=O)NNC(N)=S)C(c2ccc(O)cc2)C(C(=O)NNC(N)=S)=C(C)N1	400.8 s	882.7 s	11	24.25	45.6 s	70.8 s	2.3	3.5
CC1=C(C(=O)NNC(N)=S)C(c2ccco2)C(C(=O)NNC(N)=S)=C(C)N1	720.35 s	>1000 s	19.78	27.47	240.42 s	420.21 s	12.14	21.22
COc1ccc(C2C(C(=O)NNC(N)=S)=C(C)NC(C)=C2C(=O)NNC(N)=S)cc1	64.7 s	120.2 s	1.85	3.3	45.7 s	93.4 s	2.03	4.71
CC1=C(C(=O)NNC(N)=S)C(c2ccc(Cl)cc2)C(C(=O)NNC(N)=S)=C(C)N1	90.7 s	200.4 s	2.49	5.5		33.8 s	0	1.24
CC1=C(C(=O)NNC(N)=S)C(c2ccccc2)C(C(=O)NNC(N)=S)=C(C)N1	87.5 s	182.4 s	2.4	5.01		45.8 s	0	2.31
CC1=C(C(=O)NNC(N)=S)C(c2ccc(N(C)C)cc2)C(C(=O)NNC(N)=S)=C(C)N1	221.8 s	480 s	6.09	13.18	21.6 s	48.2 s	1.09	2.43
CC1=C(C(=O)NNC(N)=S)C(c2ccc([N+](=O)[O-])cc2)C(C(=O)NNC(N)=S)=C(C)N1	321.2 s	721.8 s	8.82	19.82	24.7 s	52.8 s		2.66
